The target in data set [1] is T1, Mitogen-activated protein kinase 14 (Homo sapiens, UniProt Q16539). Description: Inhibition of GST-tagged human recombinant p38alpha expressed in Escherichia coli by Z'-LYTE assay.
Data set [2] deals with T2, Mitogen-activated protein kinase 9 (Homo sapiens, UniProt P45984). Description: Inhibition of Nano-Luc fused JNK2 (unknown origin) expressed in HEK293T cells pretreated for 3 hrs followed by K5-tarcer addition and measured after 1 hr by NanoBRET assay. The class given is cell-based.
Target sequence in this assay (P45984 whole entry, the tested form may be a part): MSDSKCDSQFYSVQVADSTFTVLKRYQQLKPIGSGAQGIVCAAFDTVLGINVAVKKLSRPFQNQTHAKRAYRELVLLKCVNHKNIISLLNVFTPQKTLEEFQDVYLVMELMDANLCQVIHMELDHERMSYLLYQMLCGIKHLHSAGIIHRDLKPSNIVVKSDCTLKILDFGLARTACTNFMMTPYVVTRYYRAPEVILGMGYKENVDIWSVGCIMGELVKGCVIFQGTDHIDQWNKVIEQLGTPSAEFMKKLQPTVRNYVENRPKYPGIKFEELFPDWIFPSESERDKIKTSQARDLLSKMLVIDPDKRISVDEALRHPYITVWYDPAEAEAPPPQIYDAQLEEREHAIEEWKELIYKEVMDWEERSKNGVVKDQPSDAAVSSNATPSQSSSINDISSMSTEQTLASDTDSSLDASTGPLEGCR
Data set [3] has as its target T1, Mitogen-activated protein kinase 14. Description: Inhibition of Nano-Luc fused p38alpha (unknown origin) expressed in HEK293T cells pretreated for 3 hrs followed by K5-tarcer addition and measured after 1 hr by NanoBRET assay. Conditions: time 4.0 hrs. In kind it is cell-based. (In general: Bioluminescence resonance energy transfer reports proximity on the nanometre scale.)

Data set [4] relates to MM1.S. The data set can be described thus: Antiproliferative activity against human MM1.S cells assessed as inhibition of cell growth rate measured after 72 hrs by CellTiter-Glo luminescent assay. The class given is functional. In general terms: ATP-based viability assays read luminescence as a measure of living cells.
Data set [5] has as its system MM1.S. Description: Induction of apoptosis in human MM1.S cells at 250 nM by AnnexinV/PI staining based flow cytometry. The class given is functional, cell-based. (In general: A flow cytometer gives signals particle by particle.)
A short description of data set [6]: Antiproliferative activity against Bortezomib-resistant human ANBL-6 cells assessed as inhibition of cell growth incubated for 72 hrs by CellTiter-Glo luminescent assay. In kind it is functional, cell-based. Conditions: ANBL-6, 72 h.
In data set [7] the target is T2, Mitogen-activated protein kinase 9. Description: Covalent binding affinity to JNK2 in human MM1.S cells at 500 nM incubated for 6 hrs by biotin-JNK-IN-7 probe based pull-down competition based analysis. The class given is cell-based. The procedure, abridged: (§1)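 MM.1S cells exposed to compound or DMSO 6 h; lysed in HEPES pH 7.4/NP-40 buffer; lysates incubated with 1 μM biotin-JNK-IN-7 overnight at 4 °C then 2 h room temperature; streptavidin pull-down 2–3 h at 4 °C; bound JNK1/JNK2 detected by western blot.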
Target sequence in this assay (P45984 whole entry, looked up, the tested form may be a part): as the sequence (P45984 whole entry, the tested form may be a part) above

Data set [8] is described as follows: Antiproliferative activity against wild type human ANBL-6 cells assessed as inhibition of cell growth incubated for 72 hrs by CellTiter-Glo luminescent assay. In kind it is functional, cell-based. The settings on record: ANBL-6, 72 h.
The target in data set [9] is T3, Mitogen-activated protein kinase 8 (Homo sapiens, UniProt P45983). Description: Inhibition of JNK1 in human MM1.S cells at 1 uM by KiNativ Profiling analysis. In kind it is cell-based. The procedure, abridged:
(§2)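 MM.1S cells treated with 1 μM compound, collected, PBS-washed, frozen; KiNativ lysate profiling with ATP/ADP-biotin probe labelling conserved catalytic lysine.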

Data set [10] has as its target T2, Mitogen-activated protein kinase 9. The data set can be described thus: Inhibition of JNK2 in human MM1.S cells at 1 uM by KiNativ Profiling analysis. The class given is cell-based. The procedure, abridged: as §2
Target sequence in this assay (P45984 whole entry, looked up, the tested form may be a part): as the sequence (P45984 whole entry, the tested form may be a part) above
Data set [11] concerns MM1.S. The class given is functional, cell-based. Conditions: Homo sapiens, time 72.0 hrs.
For data set [12], the target named is T3, Mitogen-activated protein kinase 8. Description: Covalent binding affinity to JNK1 in human MM1.S cells at 2 uM incubated for 6 hrs by biotin-JNK-IN-7 probe based pull-down competition based analysis. In kind it is cell-based. In outline: as §1
Data set [13] shares this target. Description: Inhibition of His-tagged human recombinant JNK1 expressed in insect cells incubated for 1 hr in presence of ATP by Z'-Lyte assay relative to control. The settings on record: Insect cell.
The target of data set [14] is T2, Mitogen-activated protein kinase 9. Description: Inhibition of His-tagged human recombinant JNK2 expressed in baculovirus expression system incubated for 1 hr in presence of ATP by Z'-Lyte assay relative to control.
Target sequence in this assay (P45984 whole entry, looked up, the tested form may be a part): as the sequence (P45984 whole entry, the tested form may be a part) above
Data set [15] can be described thus: Antiproliferative activity against human HAP1 cells transfected with sgGFP assessed as inhibition of cell growth incubated for 3 days by CellTiter-Glo luminescent assay. In kind it is functional, cell-based. Conditions: HAP1, 72 h.
Data set [16] concerns the target T4, 1-phosphatidylinositol 3-phosphate 5-kinase (Homo sapiens, UniProt Q9Y2I7). The data set can be described thus: Inhibition of PIKFYVE in human SUM159 cells at 1 uM by KiNativ Profiling analysis. The settings on record: SUM159PT. The class given is cell-based. The procedure, abridged: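 SUM159 cells treated with 1 μM compound, collected, PBS-washed and frozen; lysates probed with ATP/ADP-biotin acyl probe labelling catalytic lysine (KiNativ); protection from labelling measured.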

Data set [17] can be described thus: Antiproliferative activity against human HAP1 cells assessed as inhibition of cell growth incubated for 3 days by CellTiter-Glo luminescent assay. In kind it is functional, cell-based. Conditions: HAP1, 72 h.
Data set [18] addresses T4, 1-phosphatidylinositol 3-phosphate 5-kinase. Description: Inhibition of PIKFYVE in human MDA-MB-231 cells assessed as vacuole formation upto 4 uM measured after 3 days by bright field microscopy. The class given is cell-based. Conditions: time 3.0 day. In outline: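 MDA-MB-231 cells (DMEM, 10% FBS) seeded, next day treated with inhibitor or DMSO; after 3 days imaged by bright-field microscopy at 20× for vacuoles.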

Data set [19] is described as follows: Antiproliferative activity against JNK knock-out human HAP1 cells transfected with sgJNK#1 assessed as inhibition of cell growth incubated for 3 days by CellTiter-Glo luminescent assay. Conditions: HAP1, 72 h. In kind it is functional, cell-based.
Data set [20] is described as follows: Antiproliferative activity against JNK knock-out human HAP1 cells transfected with sgJNK#2 assessed as inhibition of cell growth incubated for 3 days by CellTiter-Glo luminescent assay. The class given is functional, cell-based. Conditions: HAP1, 72 h.
The test system of data set [21] is MM1.S. Description: Antiproliferative activity against human MM1.S cells overexpressing wild type JNK2 assessed as inhibition of cell growth rate measured after 72 hrs by CellTiter-Glo luminescent assay. The class given is functional, cell-based.
Data set [22] relates to MM1.S. Description: Antiproliferative activity against human MM1.S cells assessed as inhibition of cell growth rate pretreated for 1 hr with JNK2 inhibitor, CC930 followed by incubation with drug and measured after 72 hrs by CellTiter-Glo luminescent assay. In kind it is functional, cell-based. In outline: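 MM.1S cells seeded 4000 cells/well, pretreated with 10 μM CC930, then exposed to inhibitor for 72 h; CellTiter-Glo luminescence, GR values from GR calculator; three biological replicates.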

Data set [23] in a line: Half life in mouse liver microsomes at 1 uM by LC-MS/MS analysis. The class given is ADME, Microsome.
In data set [24] the test system is MM1.S. The data set can be described thus: Induction of apoptosis in human MM1.S cells assessed as increase in PARP cleavage at 0.5 to 2.5 uM incubated for 24 hrs by immunoblot analysis. In kind it is functional, cell-based. The settings on record: dose 0.5-2.5 µM.
In data set [25] the test system is MM1.S. The data set can be described thus: Induction of apoptosis in human MM1.S cells assessed as increase in caspase-3 cleavage at 0.5 to 2.5 uM incubated for 24 hrs by immunoblot analysis. The class given is functional, cell-based. Conditions: dose 0.5-2.5 µM.
The nature of data set [26]: Half life in human liver microsomes at 1 uM by LC-MS/MS analysis. In kind it is ADME, Microsome.
The nature of data set [27]: GSH reactivity in potassium phosphate buffer at pH 7.4 assessed as half life at 1 uM by LC-MS/MS analysis. In kind it is ADME. Conditions: pH 7.4, 1 µM.
Data set [28] concerns the target T4, 1-phosphatidylinositol 3-phosphate 5-kinase. The data set can be described thus: Inhibition of wild type partial length human PIKFYVE (F1512 to C2098 residues) expressed in mammalian expression system at 1 uM by KinomeScan analysis. The procedure, abridged: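 KINOMEscan (ScanMAX) binding panel of >400 kinases, compound tested at 1 μM; reported as percent inhibition/score.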

The target in data set [29] is Mitogen-activated protein kinase 10 (Homo sapiens) (UniProt P53779). Description: Inhibition of GST-tagged human recombinant JNK3 expressed in insect cells incubated for 1 hr in presence of ATP by Z'-lyte assay relative to control. The settings on record: Insect cell.
Mitogen-activated protein kinase 10 (Homo sapiens), sequence (P53779 whole entry): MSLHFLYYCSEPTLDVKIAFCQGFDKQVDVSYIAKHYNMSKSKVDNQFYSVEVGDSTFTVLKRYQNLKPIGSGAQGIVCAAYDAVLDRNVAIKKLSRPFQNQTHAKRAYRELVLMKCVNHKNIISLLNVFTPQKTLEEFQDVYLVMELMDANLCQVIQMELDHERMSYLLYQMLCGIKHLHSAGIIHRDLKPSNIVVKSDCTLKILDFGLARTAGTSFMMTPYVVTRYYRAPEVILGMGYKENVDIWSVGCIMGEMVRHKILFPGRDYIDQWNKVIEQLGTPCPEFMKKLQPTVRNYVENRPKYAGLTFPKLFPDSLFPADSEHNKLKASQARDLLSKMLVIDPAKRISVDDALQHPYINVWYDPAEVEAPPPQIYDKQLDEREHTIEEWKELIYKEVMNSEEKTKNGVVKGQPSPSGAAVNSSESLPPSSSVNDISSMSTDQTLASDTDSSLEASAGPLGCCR
Data set [30] shares this target. The data set can be described thus: Inhibition of JNK3 in human MM1.S cells at 1 uM by KiNativ Profiling analysis. The class given is cell-based. In outline:
as §2

Molecules are shown by their SMILES. Activity calls are given as the source filed them. The rule behind the calls is not given here.

T1 sequence (Q16539 whole entry, the tested form may be a part): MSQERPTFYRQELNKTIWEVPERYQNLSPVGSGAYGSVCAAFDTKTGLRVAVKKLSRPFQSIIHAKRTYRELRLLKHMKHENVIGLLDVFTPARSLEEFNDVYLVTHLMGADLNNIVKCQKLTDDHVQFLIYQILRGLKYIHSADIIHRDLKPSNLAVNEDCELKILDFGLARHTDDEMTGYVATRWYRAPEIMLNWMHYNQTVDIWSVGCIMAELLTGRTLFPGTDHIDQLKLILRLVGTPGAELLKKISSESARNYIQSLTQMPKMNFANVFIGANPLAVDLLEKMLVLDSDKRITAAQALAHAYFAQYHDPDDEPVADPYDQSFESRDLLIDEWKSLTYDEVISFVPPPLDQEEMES
T4 sequence (Q9Y2I7 whole entry): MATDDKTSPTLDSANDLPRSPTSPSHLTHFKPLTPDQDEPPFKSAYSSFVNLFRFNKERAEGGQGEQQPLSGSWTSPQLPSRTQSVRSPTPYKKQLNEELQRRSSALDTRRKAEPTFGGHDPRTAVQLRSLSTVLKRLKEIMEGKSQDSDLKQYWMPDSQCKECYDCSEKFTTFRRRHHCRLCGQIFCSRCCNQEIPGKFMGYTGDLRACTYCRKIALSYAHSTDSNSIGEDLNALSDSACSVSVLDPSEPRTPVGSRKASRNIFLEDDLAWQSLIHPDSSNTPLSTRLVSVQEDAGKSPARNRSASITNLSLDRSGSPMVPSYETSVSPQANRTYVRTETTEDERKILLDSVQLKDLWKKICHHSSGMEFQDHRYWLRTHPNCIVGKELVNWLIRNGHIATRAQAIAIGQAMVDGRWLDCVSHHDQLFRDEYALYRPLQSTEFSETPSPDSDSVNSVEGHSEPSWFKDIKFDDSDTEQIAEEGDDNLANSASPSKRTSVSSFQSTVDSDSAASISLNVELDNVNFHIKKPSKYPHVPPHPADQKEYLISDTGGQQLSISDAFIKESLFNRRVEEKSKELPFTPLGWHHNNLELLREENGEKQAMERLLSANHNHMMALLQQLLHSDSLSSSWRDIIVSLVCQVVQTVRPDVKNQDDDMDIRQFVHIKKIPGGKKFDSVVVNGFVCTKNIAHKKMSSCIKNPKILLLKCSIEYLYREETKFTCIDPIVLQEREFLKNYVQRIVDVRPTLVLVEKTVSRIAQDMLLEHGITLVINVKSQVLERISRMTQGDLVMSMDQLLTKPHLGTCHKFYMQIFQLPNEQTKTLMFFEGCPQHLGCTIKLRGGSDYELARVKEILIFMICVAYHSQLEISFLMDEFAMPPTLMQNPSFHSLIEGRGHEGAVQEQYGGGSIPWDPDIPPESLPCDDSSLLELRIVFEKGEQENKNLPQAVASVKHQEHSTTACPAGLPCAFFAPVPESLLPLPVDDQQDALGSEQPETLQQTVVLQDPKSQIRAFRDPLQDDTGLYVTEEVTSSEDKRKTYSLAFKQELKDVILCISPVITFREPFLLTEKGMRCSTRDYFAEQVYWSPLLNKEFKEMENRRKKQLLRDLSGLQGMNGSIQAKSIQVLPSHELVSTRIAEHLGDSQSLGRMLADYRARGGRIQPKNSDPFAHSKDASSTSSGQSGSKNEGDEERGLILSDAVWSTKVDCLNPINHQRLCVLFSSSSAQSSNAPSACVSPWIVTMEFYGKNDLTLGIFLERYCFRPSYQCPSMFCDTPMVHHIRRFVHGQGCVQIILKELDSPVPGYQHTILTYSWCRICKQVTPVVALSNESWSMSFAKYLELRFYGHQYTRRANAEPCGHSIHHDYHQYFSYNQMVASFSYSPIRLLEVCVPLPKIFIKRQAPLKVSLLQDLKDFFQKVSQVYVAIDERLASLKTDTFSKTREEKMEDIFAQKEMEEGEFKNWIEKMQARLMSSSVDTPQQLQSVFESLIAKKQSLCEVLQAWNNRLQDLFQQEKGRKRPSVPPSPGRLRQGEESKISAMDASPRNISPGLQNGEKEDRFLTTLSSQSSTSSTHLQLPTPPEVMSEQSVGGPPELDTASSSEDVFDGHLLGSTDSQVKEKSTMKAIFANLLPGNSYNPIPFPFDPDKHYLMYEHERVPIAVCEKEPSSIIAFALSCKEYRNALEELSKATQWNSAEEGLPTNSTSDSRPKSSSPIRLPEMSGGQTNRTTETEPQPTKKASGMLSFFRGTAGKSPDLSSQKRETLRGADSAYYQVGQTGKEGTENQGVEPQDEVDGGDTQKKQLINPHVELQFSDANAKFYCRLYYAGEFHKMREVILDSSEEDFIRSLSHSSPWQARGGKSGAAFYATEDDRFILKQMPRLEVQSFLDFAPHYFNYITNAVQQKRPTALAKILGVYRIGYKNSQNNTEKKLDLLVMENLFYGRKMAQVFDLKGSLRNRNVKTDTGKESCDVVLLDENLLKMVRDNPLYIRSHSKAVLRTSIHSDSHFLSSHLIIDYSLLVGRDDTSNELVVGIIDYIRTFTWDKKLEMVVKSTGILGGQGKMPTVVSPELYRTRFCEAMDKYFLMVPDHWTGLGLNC
T3 sequence (P45983 whole entry): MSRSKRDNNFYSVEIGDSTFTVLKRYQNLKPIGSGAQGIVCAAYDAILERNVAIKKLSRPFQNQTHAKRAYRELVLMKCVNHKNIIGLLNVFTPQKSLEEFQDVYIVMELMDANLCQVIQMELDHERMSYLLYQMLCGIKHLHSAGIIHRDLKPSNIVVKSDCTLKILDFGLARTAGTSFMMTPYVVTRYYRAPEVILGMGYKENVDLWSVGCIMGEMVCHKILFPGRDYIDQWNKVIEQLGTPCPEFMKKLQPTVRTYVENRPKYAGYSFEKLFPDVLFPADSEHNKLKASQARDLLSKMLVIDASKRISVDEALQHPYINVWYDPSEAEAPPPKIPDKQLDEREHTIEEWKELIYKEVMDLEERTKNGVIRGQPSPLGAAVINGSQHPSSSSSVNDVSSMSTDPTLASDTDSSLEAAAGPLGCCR

One may read the IC50 as the point on the concentration scale where inhibition reaches its midpoint. Usually inhibition stands for the share of the control response that was lost under treatment. Regarding `C[C@H]1CN(C(=O)c2ccc(NC(=O)CCCN(C)C)cc2)C[C@H]1Nc1nccc(-c2c(-c3ccccc3)nn3ccccc23)n1`, the IC50 in data set [1] is 15 nM; in data set [2], 1700 nM. Further, the inhibition entry in [3] was “Active”. The outcome in the data set with MM1.S [4] was inactive.

`C[C@H]1CN(C(=O)c2ccc(NC(=O)/C=C/CN(C)C)cc2)C[C@H]1Nc1nccc(-c2c(-c3ccccc3)nn3ccccc23)n1`: the IC50 in data set [1] was determined as 15 nM; in [6] it was 96 nM; in data set [8], 120 nM; in data set [15], 976 nM; in [17], 529 nM; in [19], 1110 nM. Besides, the IC50 in [20] came to 846 nM. Also, the outcome (in the data set on MM1.S [5]; in data set [7]; with MM1.S [11]; in [12]; in the data set with MM1.S [21]; in the data set with MM1.S [22]) was Active. In addition, the result in the data set on MM1.S [24] and in the data set on MM1.S [25] was Active. For the same compound, the inhibition result in data set [9], in [10], in data set [3] and in data set [30] was “Active” each time. Further, the figures for the Imax in data set [13], in data set [14] and in [29] were 85%, 98% and 68%, respectively. In addition, the inhibition entry in [16] and in data set [18] was “inactive” in each case. Also, the values for the t1/2 in data set [23], in data set [26] and in [27] were 11 min, 16 min and 46 min, respectively. In addition, the GR50 in the data set on MM1.S [4] was 200 nM. The compound further yielded an inhibition in [28] of 44%.

Source of the values: ChEMBL document CHEMBL5316351, “Development of a Covalent Inhibitor of c-Jun N-Terminal Protein Kinase (JNK) 2/3 with Selectivity over JNK1” (J Med Chem, 2023).
